# Measurements: ChEMBL document CHEMBL3393033, “6-(Azaindol-2-yl)pyridine-3-sulfonamides as potent and selective inhibitors targeting hepatitis C virus NS4B” (Bioorg Med Chem Lett, 2015)
# Calls of active or inactive are those of the source. No cut-off for these calls is given here.
# Tests used:
# Hepatitis C virus [1] = assay: Antiviral activity against genotype 1b Hepatitis C virus bicistronic replicon Con1 infected in human HuH7 cells after 3 days by RT-PCR analysis; format: functional, cell-based, Hepacivirus hominis; conditions: genotype 1b Con1, Huh-7, 72 h
# Outline: (§1)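 Huh7 cells carrying a genotype 1b (Con1) bicistronic HCV replicon seeded at 5000 cells/well. Compound added at a final DMSO concentration of 0.5%, then incubated at 37°C for 3 days. Replicon RNA, and GAPDH RNA as the endogenous selectivity control, quantified by real-time RT-PCR. Values are the average of at least two independent determinations.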
# [2] = Toxicity in human HuH7 cells infected with genotype 1b Hepatitis C virus bicistronic replicon Con1 assessed as reduction in GAPDH RNA after 3 days by RT-PCR analysis; format: cell-based, Huh-7; outline: as §1
# [3] = AUC (0 to 6 hrs) in Sprague-Dawley rat plasma at 10 mg/kg, po administered as single dose by LC-MS/MS analysis; format: ADME, organism-based; parameters: time < 6 hr, dose 10 mg/kg, route oral
# Outline: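 Male Sprague Dawley rats (n = 2) were dosed once orally at 10 mg/kg. Compound was lyophilized from acetonitrile/water (1:1) and given as a suspension in 0.4% hydroxypropyl methylcellulose. Plasma was sampled at 30 min and at 1, 2, 3, 4 and 6 h post-dose for LC-MS/MS. AUC is over 0–6 h.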
# [4] = Ratio of plasma concentration in Sprague-Dawley rat at 10 mg/kg, po administered as single dose after 6 hrs to EC50 for genotype 1b Hepatitis C virus bicistronic replicon Con1 infected in human HuH7 cells; format: ADME, organism-based, Huh-7; parameters: dose 10 mg/kg, route oral; conditions: in vivo
# Outline: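 Male Sprague Dawley rats (n = 2) received a single 10 mg/kg oral dose in 0.4% hydroxypropyl methylcellulose suspension. Plasma concentration at 6 h post-dose was measured by LC-MS/MS and divided by the Con1 1b replicon EC₅₀ from the Huh7 RT-PCR assay.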
# [5] = Ratio of drug level in liver to plasma Sprague-Dawley rat plasma at 10 mg/kg, po administered as single dose by LC-MS/MS analysis; format: ADME, organism-based; parameters: dose 10 mg/kg, route oral
# Outline: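 Male Sprague Dawley rats (n = 2) received 10 mg/kg orally as a suspension in 0.4% hydroxypropyl methylcellulose, after lyophilization from acetonitrile/water (1:1). Liver and plasma concentrations were measured at 6 h post-dose by LC-MS/MS and expressed as a liver/plasma ratio.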
# [6] = AUC (0 to 24 hrs) in dog plasma at 2 mg/kg, po by LC-MS/MS analysis; format: ADME, organism-based, Canis lupus familiaris; parameters: time < 24 hr, dose 2 mg/kg, route oral
# Outline: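 Male beagle dogs (n = 2) were dosed orally at 2 mg/kg. Compound was lyophilized from acetonitrile/water (1:1) and given as a suspension in 0.4% hydroxypropyl methylcellulose. Plasma was collected at 30 min and at 1, 2, 4, 8 and 24 h for LC-MS/MS.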
# [7] = Ratio of plasma concentration in po dosed dog at 8 hrs to EC50 for genotype 1b Hepatitis C virus bicistronic replicon Con1 infected in human Huh7 cells; format: ADME, organism-based, Huh-7; conditions: in vivo
# Outline: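 Dogs: male beagles (n = 2) dosed orally at 2 mg/kg as a suspension in 0.4% hydroxypropyl methylcellulose. Plasma concentration at 8 h post-dose was measured by LC-MS/MS and divided by the replicon 1b EC₅₀.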
# [8] = Ratio of plasma concentration in po dosed monkey at 8 hrs to EC50 for genotype 1b Hepatitis C virus bicistronic replicon Con1 infected in human Huh7 cells; format: ADME, organism-based, Huh-7; conditions: in vivo
# Outline: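 Monkeys: male cynomolgus (n = 2) dosed orally at 3 mg/kg as a suspension in 0.4% hydroxypropyl methylcellulose. Plasma level at 8 h post-dose was measured by LC-MS/MS and expressed relative to the replicon 1b EC₅₀.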
# [9] = AUC (0 to 24 hrs) in monkey at 3 mg/kg, po by LC-MS/MS analysis; conditions: cynomolgus monkey, plasma
# Hepacivirus hominis [10] = assay: Inhibition of Hepatitis C virus NS3 protease up to 10000 nM
# Hepacivirus hominis [11] = assay: Inhibition of Hepatitis C virus NS5B polymerase up to 10000 nM
# Hepatitis C virus [12] = assay: Antiviral activity against HCV genotype 1b Con1 replicon cells expressing NS4B F98C mutant grown under serial passage in presence of 1x to 30x EC90 level of compound assessed as reduction in replicon RNA levels relative to wild type HCV genotype 1b Con1; format: functional, Hepacivirus hominis
# Hepatitis C virus [13] = assay: Antiviral activity against HCV genotype 1b Con1 replicon cells expressing NS4B V105M mutant grown under serial passage in presence of 1x to 30x EC90 level of compound assessed as reduction in replicon RNA levels relative to wild type HCV genotype 1b Con1; format: functional, Hepacivirus hominis
Compound,EC50 (Hepatitis C virus [1]) [nM],IC50 at 3 days [2] [nM],AUC(0-t) at 6 h [3] [µM·h],Ratio [4],Kp [5],also measured
C[C@H](NS(=O)(=O)c1ccc(-c2c(C#N)c3cccnc3n2C2CCC2)nc1)C(F)(F)F,217,> 10000,–,–,–,–
Cc1ccc2c(C#N)c(-c3ccc(S(=O)(=O)N[C@@H](C)C(F)(F)F)cn3)n(C3CCC3)c2n1,87,> 10000,–,–,–,–
C[C@H](NS(=O)(=O)c1ccc(-c2c(C#N)c3cc(Cl)ncc3n2C2CCC2)nc1)C(F)(F)F,530,> 10000,–,–,–,–
C[C@H](NS(=O)(=O)c1ccc(-c2c(C#N)c3ncc(Cl)cc3n2C2CCC2)nc1)C(F)(F)F,94,2500,–,–,–,–
C[C@H](NS(=O)(=O)c1ccc(-c2c(C#N)c3cc(Cl)cnc3n2C2CCC2)nc1)C(F)(F)F,17,> 10000,2.39,22,23,AUC(0-t) at 24 h [6]: 4.08 µM·h; Ratio [7]: 12; Ratio [8]: 2; AUC(0-t) at 24 h [9]: 1.03 µM·h
COc1ncc2c(C#N)c(-c3ccc(S(=O)(=O)N[C@@H](C)C(F)(F)F)cn3)n(C3CCC3)c2n1,240,> 10000,–,–,–,–
Cc1cnc2c(c1)c(C#N)c(-c1ccc(S(=O)(=O)N[C@@H](C)C(F)(F)F)cn1)n2C1CCC1,13,> 10000,6.92,55,9,AUC(0-t) at 24 h [6]: 5.67 µM·h; Ratio [7]: 14; Ratio [8]: 1; AUC(0-t) at 24 h [9]: 0.641 µM·h
C[C@H](NS(=O)(=O)c1ccc(-c2c(C#N)c3cc(F)cnc3n2C2CCC2)nc1)C(F)(F)F,46,> 10000,8.78,23,6,–
C[C@H](NS(=O)(=O)c1ccc(-c2c(C#N)c3cc(Cl)cnc3n2C2CCCC2)nc1)C(F)(F)F,27,> 10000,6.84,40,19,AUC(0-t) at 24 h [6]: 2.07 µM·h; Ratio [7]: 2; Ratio [8]: 0.3; AUC(0-t) at 24 h [9]: 0.29 µM·h
C[C@H](NS(=O)(=O)c1ccc(-c2c(C#N)c3cc(Cl)cnc3n2CC2CC2)nc1)C(F)(F)F,39,> 10000,–,–,–,–
CCc1cnc2c(c1)c(C#N)c(-c1ccc(S(=O)(=O)N[C@@H](C)C(F)(F)F)cn1)n2C1CCC1,15,> 5160,2.63,27,13,–
Cc1cc2c(C#N)c(-c3ccc(S(=O)(=O)N[C@@H](C)C(F)(F)F)cn3)n(C3CCC3)c2cn1,1400,> 10000,–,–,–,–
Cc1cnc2c(c1)c(C#N)c(-c1ccc(S(=O)(=O)N[C@@H](C)C(F)(F)F)cc1)n2C1CCC1,87,> 10000,–,–,–,–
C[C@H](NS(=O)(=O)c1ccc(-c2c(C#N)c3ccc(Cl)nc3n2C2CCC2)nc1)C(F)(F)F,700,6300,–,–,–,–
C[C@H](NS(=O)(=O)c1ccc(-c2c(C#N)c3cc(C4CC4)cnc3n2C2CCC2)nc1)C(F)(F)F,40,> 10000,10.2,32,11,–
COc1ccc2c(C#N)c(-c3ccc(S(=O)(=O)N[C@@H](C)C(F)(F)F)cn3)n(C3CCC3)c2n1,960,9700,–,–,–,–
C[C@H](NS(=O)(=O)c1ccc(-c2c(C#N)c3cnc(OC(F)F)nc3n2C2CCC2)nc1)C(F)(F)F,970,> 10000,–,–,–,–
CCCOc1cnc2c(c1)c(C#N)c(-c1ccc(S(=O)(=O)N[C@@H](C)C(F)(F)F)cn1)n2C1CCC1,2150,> 10000,–,–,–,–
C[C@H](NS(=O)(=O)c1ccc(-c2c(C#N)c3cc(C(F)(F)F)cnc3n2C2CCC2)nc1)C(F)(F)F,2,> 10000,5.83,503,44,AUC(0-t) at 24 h [6]: 8.16 µM·h; Ratio [7]: 125; Ratio [8]: 105; AUC(0-t) at 24 h [9]: 5.44 µM·h
COc1cnc2c(c1)c(C#N)c(-c1ccc(S(=O)(=O)N[C@@H](C)C(F)(F)F)cn1)n2CC1CC1,300,7900,–,–,–,–
Cc1cc2c(cn1)c(C#N)c(-c1ccc(S(=O)(=O)N[C@@H](C)C(F)(F)F)cn1)n2C1CCC1,230,> 10000,–,–,–,–
Cc1cnc2c(C#N)c(-c3ccc(S(=O)(=O)N[C@@H](C)C(F)(F)F)cn3)n(C3CCC3)c2c1,119,> 10000,–,–,–,–
C[C@H](NS(=O)(=O)c1ccc(-c2c(C#N)c3cc(OC(F)F)cnc3n2C2CCC2)nc1)C(F)(F)F,50,> 10000,9.37,36,7,–
CC(C)Oc1cnc2c(c1)c(C#N)c(-c1ccc(S(=O)(=O)N[C@@H](C)C(F)(F)F)cn1)n2C1CCC1,7600,> 10000,–,–,–,–
COc1cnc2c(c1)c(C#N)c(-c1ccc(S(=O)(=O)N[C@@H](C)C(F)(F)F)cn1)n2C1CCCC1,150,> 10000,–,–,–,–
Cc1cnc2c(c1)c(C#N)c(-c1ncc(S(=O)(=O)N[C@@H](C)C(F)(F)F)cn1)n2C1CCC1,160,> 10000,–,–,–,–
COc1cnc2c(c1)c(C#N)c(-c1ccc(S(=O)(=O)N[C@@H](C)C(F)(F)F)cn1)n2C1CCC1,27,> 9000,7.61,30,14,AUC(0-t) at 24 h [6]: 4.18 µM·h; Ratio [7]: 6; Ratio [8]: 4; inhibition (Hepacivirus hominis [10]): inactive; inhibition (Hepacivirus hominis [11]): inactive; fold change (FC) (Hepatitis C virus [12]): 25; fold change (FC) (Hepatitis C virus [13]): 17; AUC(0-t) at 24 h [9]: 2.28 µM·h
CCOc1cnc2c(c1)c(C#N)c(-c1ccc(S(=O)(=O)N[C@@H](C)C(F)(F)F)cn1)n2C1CCC1,200,> 10000,–,–,–,–
C[C@H](NS(=O)(=O)c1ccc(-c2c(C#N)c3cnc(Cl)cc3n2C2CCC2)nc1)C(F)(F)F,260,1310,–,–,–,–
